Experiment [1] deals with B16. Nature of the experiment: Antitumor activity against B16 melanoma from B6 D2 F1 female mice evaluated as Median survival time of treated mice at a dose of 0.50 mg/kg/day. In kind it is functional, Mus musculus. Summed up:
(§1)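 B6D2F1 female mice (C57BL/6 ♀ × DBA/2 ♂) implanted ip on day 0 with 0.5 mL of B16 tumor suspension (1 g homogenized in 9 mL 0.9% saline). Dosing ip on days 1, 5 and 9. Day-5 survivors give toxicity. Median survival of treated vs control mice gives T/C%, with ≥125% significant.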

For experiment [2], the system named is B16. Kind of experiment: Antitumor activity against B16 melanoma from B6 D2 F1 female mice(T/C) was evaluated from the median survival time of treated mice (T) over that of control mice (C) at a dose of 1 mg/kg/day. The experiment is classed as functional, Mus musculus. Summed up: as §1
The subject of experiment [3] is P388. Nature of the experiment: Average weight change of animals between day 1 and day 5 after tumor implementation at a dose of 0.12 mg/kg/day. The experiment is classed as functional, Mus musculus. Summed up:
(§2)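 P388 leukemia: CDF1 female mice were inoculated ip with 10⁶ cells on day 0. Treatment in 2% methanol was given ip on days 1, 5 and 9, with 10 mice per group and a larger control group. Body weight was recorded on days 1 and 5 post-implant, and the average change was reported.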

Experiment [4] relates to P388. Nature of the experiment: Antitumor activity (T/C) was evaluated from the median survival time of treated mice (T) over that of control mice (C) at a dose of 0.75 mg/kg/day. In kind it is functional, Mus musculus. Summed up:
(§3)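 CDF1 female mice (BALB/c ♀ × DBA/2 ♂) given 10⁶ P388 cells ip on day 0. Drug in 2% methanol given ip on days 1, 5 and 9, 10 mice per group and more controls. Toxicity is survivors on day 5, with weight change between days 1 and 5. Mortality followed 30 days. T/C% is treated over control median survival (NCI method), significant at ≥125%.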

Experiment [5] has as its system B16. Kind of experiment: Antitumor activity against B16 melanoma from B6 D2 F1 female mice as average weight change of animals between day 1 and day 5 after tumor implementation at a dose of 0.06 mg/kg/day (repeated ip injections, day 1-9). To be noted: route intraperitoneal. In kind it is functional, Mus musculus. Summed up:
(§4)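 B6D2F1 female mice (C57BL/6 × DBA/2) were implanted ip on day 0 with 0.5 mL of B16 suspension (1 g tumor homogenized in 9 mL 0.9% saline). Ip treatment was given once daily, day 1 to day 9. Body weight was recorded on days 1 and 5 after implantation, and the mean change per group was reported.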

Experiment [6] deals with B16. Nature of the experiment: Antitumor activity against B16 melanoma from B6 D2 F1 female mice evaluated as the number of survivors on day 5 at a dose of 0.25 mg/kg/day. The experiment is classed as functional, Mus musculus. Put shortly: as §1
Experiment [7] has as its system B16. Nature of the experiment: Antitumor activity against B16 melanoma from B6 D2 F1 female mice as average weight change of animals between day 1 and day 5 after tumor implementation at a dose of 0.25 mg/kg/day (repeated ip injections, day 1-9). The experiment is classed as functional, Mus musculus. The note with it: route intraperitoneal. Put shortly:
as §4

For experiment [8], the system named is L1210. Kind of experiment: Antitumor activity against L1210 Lymphoid Leukemia from CDF1 female mice as average weight change of animals between day 1 and day 5 after tumor implementation at a dose of 0.25 mg/kg/day. In kind it is functional, Mus musculus. Summed up: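 CDF1 female mice (BALB/c × DBA/2) received 10⁵ L1210 cells ip on day 0. Drug was dissolved in 2% methanol and given ip on days 1, 5 and 9, to 10 mice per group. Weights were taken on days 1 and 5, and the mean change was reported.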

The subject of experiment [9] is P388. Kind of experiment: Antitumor activity against P388 Leukemia from CDF1 female mice evaluated as Median survival time of treated mice at a dose of 0.03 mg/kg/day. In kind it is functional, Mus musculus. Put shortly: as §3
The subject of experiment [10] is B16. Kind of experiment: Antitumor activity against B16 melanoma from B6 D2 F1 female mice evaluated as the number of survivors on day 5 at a dose of 1 mg/kg/day. The experiment is classed as functional, Mus musculus. Summed up: as §1
Experiment [11] has as its system P388. Kind of experiment: Antitumor activity against P388 Leukemia from CDF1 female mice evaluated as the number of survivors on day 5 at a dose of 0.50 mg/kg/day. The experiment is classed as functional, Mus musculus. Put shortly: (§5)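 CDF1 female mice (BALB/c × DBA/2) inoculated ip with 10⁶ P388 cells on day 0. Drug given ip in 2% methanol on days 1, 5 and 9. Ten mice per dose group, with a larger control group. Body weight and survival were recorded on days 1 and 5, with toxicity taken as survivors on day 5. Mortality was followed for 30 days to give median survival time.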

Experiment [12] deals with B16. Kind of experiment: Antitumor activity against B16 melanoma from B6 D2 F1 female mice evaluated as the number of survivors on day 5 at a dose of 0.03 mg/kg/day (repeated ip injections, day 1-9). In kind it is functional, Mus musculus. To be noted: route intraperitoneal. Summed up:
(§6)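 B16 melanoma homogenate (1 g tumor in 9 mL 0.9% saline), 0.5 mL implanted ip on day 0 in B6D2F1 female mice (C57BL/6 ♀ × DBA/2 ♂). Treatment ip once daily from day 1 to day 9. Toxicity scored as survivors on day 5. Median survival recorded and T/C computed as treated/control median survival, ≥125% significant.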

Experiment [13] relates to P388. Nature of the experiment: Antitumor activity (T/C) was evaluated from the median survival time of treated mice (T) over that of control mice (C) at a dose of 0.03 mg/kg/day. The experiment is classed as functional, Mus musculus. Put shortly:
as §3

The subject of experiment [14] is B16. Nature of the experiment: Antitumor activity against B16 melanoma from B6 D2 F1 female mice(T/C) as median survival time of treated mice (T) over that of control mice (C) at a dose of 0.25 mg/kg/day (repeated ip injections, day 1-9). The experiment is classed as functional, Mus musculus. To be noted: route intraperitoneal. Put shortly:
as §6

The test system of experiment [15] is P388. Nature of the experiment: Average weight change of animals between day 1 and day 5 after tumor implementation at a dose of 0.06 mg/kg/day. In kind it is functional, Mus musculus. Put shortly:
as §2

Experiment [16] concerns B16. Nature of the experiment: Antitumor activity against B16 melanoma from B6 D2 F1 female mice evaluated as the number of survivors on day 5 at a dose of 0.50 mg/kg/day (repeated ip injections, day 1-9). The note with it: route intraperitoneal. In kind it is functional, Mus musculus. Put shortly: as §6
The subject of experiment [17] is B16. Nature of the experiment: Antitumor activity against B16 melanoma from B6 D2 F1 female mice evaluated as average weight change of animals between day 1 and day 5 after tumor implementation at a dose of 0.25 mg/kg/day. The experiment is classed as functional, Mus musculus. Put shortly:
(§7)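 B16 melanoma in B6D2F1 female mice: 0.5 mL of tumor homogenate (1 g in 9 mL 0.9% saline) was given ip on day 0. Ip dosing was on days 1, 5 and 9. The readout was the average body weight change between day 1 and day 5 after tumor implantation.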

Experiment [18] has as its system L1210. Kind of experiment: In vitro cytostatic activity determined on L1210 leukemia cells at 48 hours. In kind it is functional. To be noted: Mus musculus, L1210, 48 h; read-out: ID50 (the source's name). Summed up:
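Log-phase L1210 cells were seeded at 0.8 × 10⁵ cells/mL in RPMI 1640 with 20% heat-inactivated horse serum, 2 mmol/L L-glutamine, streptomycin and penicillin. Drugs in ethanol (0.5% final) were tested at several concentrations.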

Experiment [19] deals with B16. Nature of the experiment: Antitumor activity against B16 melanoma from B6 D2 F1 female mice evaluated as average weight change of animals between day 1 and day 5 after tumor implementation at a dose of 0.50 mg/kg/day. In kind it is functional, Mus musculus. Summed up: as §7
In experiment [20] the test system is P388. Nature of the experiment: Antitumor activity against P388 Leukemia from CDF1 female mice evaluated as Median survival time of treated mice at a dose of 0.75 mg/kg/day. The experiment is classed as functional, Mus musculus. Summed up:
as §5

Experiment [21] relates to L1210. Kind of experiment: Antitumor activity against L1210 Lymphoid Leukemia from CDF1 female mice as Median survival time of treated mice at a dose of 1.0 mg/kg/day. In kind it is functional, Mus musculus. Summed up: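 L1210 leukemia, 10⁵ cells ip on day 0 into CDF1 female mice (BALB/c ♀ × DBA/2 ♂). Drug in 2% methanol given ip on days 1, 5 and 9, 10 mice per group. Survivors and body weight recorded on days 1 and 5, with toxicity as survivors on day 5. Deaths followed for 30 days. T/C = treated/control median survival time, significant at ≥125%.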

In brackets after ≈: the same amount, converted by molar mass.

As a reminder, the T/C is the ratio of treated to control. For `COc1ccc(C[C@H]2C(=O)O[C@H](C)[C@H](NC(=O)[C@@H](CC(C)C)N(C)C(=O)C3CCCN3C(=O)[C@@H](C)O)C(=O)NC(C(C)C)[C@H](O)CC(=O)O[C@@H](C(C)C)C(=O)[C@H](C)C(=O)N[C@@H](CC(C)C)C(=O)N3CCC[C@H]3C(=O)N2C)cc1` (stereo partly specified) [NORDIDEMNIN], the “median survival time, days” value in experiment [1] was determined as 28; in [9], 12.4; in experiment [20] it was 19.4; in [21], 11.2. Moreover, the T/C in experiment [2] is 154%; in [4], 175%; in experiment [13] it was 112%; in [14], 157%. Moreover, the Body weight change in experiment [3] was -0.7 g; in experiment [5], -0.3 g; in [7], -2.1 g; in experiment [8], 0 g; in experiment [15], 0.2 g; in [17] it was 0 g. Besides, in experiment [19], the Body weight change is -0.9 g. Further, the Toxicity in experiment [6] turned out to be 1; in [10] it was 1; in [11] it was 1; in experiment [12], 0.9; in experiment [16], 1. Further, the IC50 in experiment [18] turned out to be 1.9 ng/mL (≈ 1.73 nM).
